Measured values reported in ChEMBL document CHEMBL4184148 (Bioorg Med Chem Lett, 2017).

What was measured:
[1] = target: MAP/microtubule affinity-regulating kinase 3 (Homo sapiens) (UniProt P27448); assay: Binding affinity to wild-type human full length MARK3 (M1 to L729 residues) expressed in Escherichia coli BL21 at 1 uM by Kinomescan method relative to control
Outline: (§1)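 Run as one kinome-wide competition binding panel with each compound at a single fixed concentration. Results were plotted as a kinome-wide selectivity map.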

[2] = target: Mitogen-activated protein kinase 6 (Homo sapiens) (UniProt Q16659); assay: Binding affinity to wild-type human partial length ERK3 (M1 to P413 residues) expressed in Escherichia coli BL21 at 1 uM by Kinomescan method relative to control
[3] = target: Mitogen-activated protein kinase 4 (Homo sapiens) (UniProt P31152); assay: Binding affinity to wild-type human partial length ERK4 (M1 to L365 residues) expressed in Escherichia coli BL21 at 1 uM by Kinomescan method relative to control
[4] = target: Macrophage-stimulating protein receptor (Homo sapiens) (UniProt Q04912); assay: Binding affinity to wild-type human partial length MST1R (I1057 to L1363 residues) expressed in Escherichia coli BL21 at 1 uM by Kinomescan method relative to control
[5] = target: Bromodomain-containing protein 4 (Homo sapiens, UniProt O60885); assay: Inhibition of BRD4 (unknown origin) by AlphaScreen assay
[6] = target: Mast/stem cell growth factor receptor Kit (Homo sapiens) (UniProt P10721); assay: Binding affinity to wild-type human partial length KIT (I571 to D952 residues) expressed in Escherichia coli BL21 at 1 uM by Kinomescan method relative to control
[7] = target: Tyrosine-protein kinase CSK (Homo sapiens) (UniProt P41240); assay: Binding affinity to wild-type human full length CSK (M1 to L450 residues) expressed in Escherichia coli BL21 at 1 uM by Kinomescan method relative to control; outline: as §1
[8] = target: Dual specificity protein kinase CLK4 (Homo sapiens) (UniProt Q9HAZ1); assay: Binding affinity to wild-type human partial length CLK4 (R135 to K481 residues) expressed in Escherichia coli BL21 at 1 uM by Kinomescan method relative to control
[9] = target: Dual specificity protein kinase TTK (Homo sapiens) (UniProt P33981); assay: Binding affinity to wild-type human partial length TTK (N505 to V798 residues) expressed in Escherichia coli BL21 at 1 uM by Kinomescan method relative to control
[10] = target: Serine/threonine-protein kinase MRCK alpha (Homo sapiens) (UniProt Q5VT25); assay: Binding affinity to wild-type human partial length MRCKA (L57 to V418 residues) expressed in Escherichia coli BL21 at 1 uM by Kinomescan method relative to control
[11] = target: Serine/threonine-protein kinase PLK4 (Homo sapiens) (UniProt O00444); assay: Binding affinity to wild-type human partial length PLK4 (M1 to S273 residues) expressed in HEK293 cells at 1 uM by Kinomescan method relative to control; format: cell-based
[12] = target: Serine/threonine-protein kinase 38-like (Homo sapiens) (UniProt Q9Y2H1); assay: Binding affinity to wild-type human partial length NDR2 (N34 to E447 residues) expressed in Escherichia coli BL21 at 1 uM by Kinomescan method relative to control
[13] = target: Phosphatidylinositol 5-phosphate 4-kinase type-2 gamma (Homo sapiens) (UniProt Q8TBX8); assay: Binding affinity to wild-type human partial length PIP5K2C (M1 to A421 residues) expressed in HEK293 cells at 1 uM by Kinomescan method relative to control; format: cell-based
[14] = target: Serine/threonine-protein kinase SBK1 (Homo sapiens) (UniProt Q52WX2); assay: Binding affinity to wild-type human partial length SBK1 (P23 to P348 residues) expressed in HEK293 cells at 1 uM by Kinomescan method relative to control; format: cell-based
Aurora kinase B = Aurora kinase B (Homo sapiens, UniProt Q96GD4); assay: Inhibition of recombinant full length His-tagged human Aurora B expressed in baculovirus expression system by Z'LYTE assay
Outline: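 Z'LYTE biochemical kinase assay run at the Km ATP concentration for each kinase. IC50 was determined and reported ± standard error.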

[15] = test system: Mast/stem cell growth factor receptor Kit (Homo sapiens), P10721 [D816V]; assay: Binding affinity to human partial length KIT D816V mutant (I571 to D952 residues) expressed in Escherichia coli BL21 at 1 uM by Kinomescan method relative to control
[16] = target: Serine/threonine-protein kinase Nek10 (Homo sapiens) (UniProt Q6ZWH5); assay: Binding affinity to wild-type human partial length NEK10 (L488 to R809 residues) expressed in HEK293 cells at 1 uM by Kinomescan method relative to control; format: cell-based
[17] = target: Serine/threonine-protein kinase haspin (Homo sapiens) (UniProt Q8TF76); assay: Binding affinity to wild-type human partial length HASPIN (I452 to K798 residues) expressed in HEK293 cells at 1 uM by Kinomescan method relative to control; format: cell-based
[18] = target: Phosphatidylinositol 4,5-bisphosphate 3-kinase catalytic subunit gamma isoform (Homo sapiens) (UniProt P48736); assay: Binding affinity to wild-type human partial length PIK3CG (S144 to A1102 residues) expressed in HEK293 cells at 1 uM by Kinomescan method relative to control; format: cell-based
[19] = target: Receptor tyrosine-protein kinase erbB-3 (Homo sapiens) (UniProt P21860); assay: Binding affinity to wild-type human partial length ERBB3 (G684 to A987 residues) expressed in HEK293 cells at 1 uM by Kinomescan method relative to control; format: cell-based
[20] = target: Serine/threonine-protein kinase 35 (Homo sapiens) (UniProt Q8TDR2); assay: Binding affinity to wild-type human partial length STK35 (G182 to A534 residues) expressed in Escherichia coli BL21 at 1 uM by Kinomescan method relative to control
[21] = target: SRSF protein kinase 1 (Homo sapiens) (UniProt Q96SB4); assay: Binding affinity to wild-type human full length SRPK1 (M1 to S655 residues) expressed in Escherichia coli BL21 at 1 uM by Kinomescan method relative to control
Outline: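 Kinome-wide competition binding panel run by an outside provider, with each compound tested at a single concentration. Activity is read against the kinase panel.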

[22] = target: Mitogen-activated protein kinase kinase kinase 3 (Homo sapiens) (UniProt Q99759); assay: Binding affinity to wild-type human partial length MAP3K3 (E320 to Y626 residues) expressed in HEK293 cells at 1 uM by Kinomescan method relative to control; format: cell-based
[23] = target: Serine/threonine-protein kinase ICK (Homo sapiens) (UniProt Q9UPZ9); assay: Binding affinity to wild-type human partial length ICK (M1 to P314 residues) expressed in HEK293 cells at 1 uM by Kinomescan method relative to control; format: cell-based
[24] = target: Protein kinase C epsilon type (Homo sapiens) (UniProt Q02156); assay: Binding affinity to wild-type human partial length PRKCE (A378 to P737 residues) expressed in HEK293 cells at 1 uM by Kinomescan method relative to control; format: cell-based
[25] = target: Tyrosine-protein kinase Fgr (Homo sapiens) (UniProt P09769); assay: Binding affinity to wild-type human partial length FGR (L233 to T529 residues) expressed in Escherichia coli BL21 at 1 uM by Kinomescan method relative to control
Chain of Tyrosine-protein kinase Fgr (Homo sapiens) (P09769 2-529 limits assumed): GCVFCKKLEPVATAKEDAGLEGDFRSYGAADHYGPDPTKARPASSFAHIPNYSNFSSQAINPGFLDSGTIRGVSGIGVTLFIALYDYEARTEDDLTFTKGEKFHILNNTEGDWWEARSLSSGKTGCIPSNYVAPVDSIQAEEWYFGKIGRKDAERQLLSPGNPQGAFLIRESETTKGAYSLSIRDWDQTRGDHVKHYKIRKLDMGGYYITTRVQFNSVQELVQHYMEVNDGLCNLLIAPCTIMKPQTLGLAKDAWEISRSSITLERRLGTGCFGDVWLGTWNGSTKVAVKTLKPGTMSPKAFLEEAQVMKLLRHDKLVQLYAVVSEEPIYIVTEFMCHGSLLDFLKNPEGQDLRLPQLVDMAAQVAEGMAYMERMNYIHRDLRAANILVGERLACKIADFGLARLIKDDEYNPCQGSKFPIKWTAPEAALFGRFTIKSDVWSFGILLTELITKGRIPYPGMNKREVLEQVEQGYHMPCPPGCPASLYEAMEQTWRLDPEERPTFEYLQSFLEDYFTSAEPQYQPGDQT

Chain of Serine/threonine-protein kinase Nek10 (Homo sapiens) (Q6ZWH5 whole entry, the tested form may be a part): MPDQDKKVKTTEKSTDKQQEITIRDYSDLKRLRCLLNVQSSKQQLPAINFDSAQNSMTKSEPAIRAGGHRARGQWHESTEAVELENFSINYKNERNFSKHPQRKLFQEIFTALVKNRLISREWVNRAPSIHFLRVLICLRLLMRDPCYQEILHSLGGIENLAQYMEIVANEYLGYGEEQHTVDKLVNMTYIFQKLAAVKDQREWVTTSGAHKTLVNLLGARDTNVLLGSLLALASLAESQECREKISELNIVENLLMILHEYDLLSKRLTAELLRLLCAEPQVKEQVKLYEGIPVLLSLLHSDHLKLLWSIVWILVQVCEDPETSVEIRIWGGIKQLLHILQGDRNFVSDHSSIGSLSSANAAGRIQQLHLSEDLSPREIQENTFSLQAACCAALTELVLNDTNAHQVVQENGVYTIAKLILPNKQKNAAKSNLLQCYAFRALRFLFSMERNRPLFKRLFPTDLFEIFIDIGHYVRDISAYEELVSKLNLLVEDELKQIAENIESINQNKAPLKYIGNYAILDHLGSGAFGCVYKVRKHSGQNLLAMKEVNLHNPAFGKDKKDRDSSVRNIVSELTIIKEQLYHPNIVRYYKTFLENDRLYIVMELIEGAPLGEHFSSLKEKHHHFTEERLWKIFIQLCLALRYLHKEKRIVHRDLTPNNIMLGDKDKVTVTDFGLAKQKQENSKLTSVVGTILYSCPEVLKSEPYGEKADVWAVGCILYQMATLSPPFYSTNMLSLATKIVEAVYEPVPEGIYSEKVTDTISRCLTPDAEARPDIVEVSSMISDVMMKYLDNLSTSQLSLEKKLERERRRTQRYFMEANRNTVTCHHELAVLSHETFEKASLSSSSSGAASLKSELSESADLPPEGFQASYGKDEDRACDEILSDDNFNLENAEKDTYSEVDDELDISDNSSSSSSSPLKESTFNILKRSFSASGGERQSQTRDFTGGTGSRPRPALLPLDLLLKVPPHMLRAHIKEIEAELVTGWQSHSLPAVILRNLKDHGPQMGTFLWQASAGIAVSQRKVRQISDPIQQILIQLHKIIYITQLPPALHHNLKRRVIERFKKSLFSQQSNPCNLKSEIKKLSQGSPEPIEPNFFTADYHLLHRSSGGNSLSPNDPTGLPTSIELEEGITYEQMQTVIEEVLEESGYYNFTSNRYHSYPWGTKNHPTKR
Chain of Serine/threonine-protein kinase haspin (Homo sapiens) (Q8TF76 whole entry, the tested form may be a part, canonical isoform): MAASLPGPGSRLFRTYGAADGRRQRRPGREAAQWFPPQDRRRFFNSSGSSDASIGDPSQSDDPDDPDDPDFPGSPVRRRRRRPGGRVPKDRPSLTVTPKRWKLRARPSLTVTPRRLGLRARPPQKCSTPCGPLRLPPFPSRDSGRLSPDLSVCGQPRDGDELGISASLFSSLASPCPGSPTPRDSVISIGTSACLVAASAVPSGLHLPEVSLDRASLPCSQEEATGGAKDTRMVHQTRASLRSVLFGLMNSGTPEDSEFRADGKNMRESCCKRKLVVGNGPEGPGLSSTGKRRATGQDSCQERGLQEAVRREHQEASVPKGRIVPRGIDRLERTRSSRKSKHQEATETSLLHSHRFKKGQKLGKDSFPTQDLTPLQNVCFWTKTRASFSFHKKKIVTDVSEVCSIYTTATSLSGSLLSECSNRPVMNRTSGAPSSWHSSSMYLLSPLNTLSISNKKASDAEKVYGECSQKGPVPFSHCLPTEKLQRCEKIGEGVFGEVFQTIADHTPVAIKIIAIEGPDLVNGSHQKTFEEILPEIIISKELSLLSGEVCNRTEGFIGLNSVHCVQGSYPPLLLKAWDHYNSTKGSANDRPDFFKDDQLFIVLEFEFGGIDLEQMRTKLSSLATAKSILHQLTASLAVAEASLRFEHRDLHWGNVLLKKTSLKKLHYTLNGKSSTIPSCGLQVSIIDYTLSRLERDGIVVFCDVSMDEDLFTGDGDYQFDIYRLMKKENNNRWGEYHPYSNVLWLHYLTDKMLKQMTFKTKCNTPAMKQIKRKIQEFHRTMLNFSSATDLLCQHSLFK
Chain of Receptor tyrosine-protein kinase erbB-3 (Homo sapiens) (P21860 whole entry, the tested form may be a part): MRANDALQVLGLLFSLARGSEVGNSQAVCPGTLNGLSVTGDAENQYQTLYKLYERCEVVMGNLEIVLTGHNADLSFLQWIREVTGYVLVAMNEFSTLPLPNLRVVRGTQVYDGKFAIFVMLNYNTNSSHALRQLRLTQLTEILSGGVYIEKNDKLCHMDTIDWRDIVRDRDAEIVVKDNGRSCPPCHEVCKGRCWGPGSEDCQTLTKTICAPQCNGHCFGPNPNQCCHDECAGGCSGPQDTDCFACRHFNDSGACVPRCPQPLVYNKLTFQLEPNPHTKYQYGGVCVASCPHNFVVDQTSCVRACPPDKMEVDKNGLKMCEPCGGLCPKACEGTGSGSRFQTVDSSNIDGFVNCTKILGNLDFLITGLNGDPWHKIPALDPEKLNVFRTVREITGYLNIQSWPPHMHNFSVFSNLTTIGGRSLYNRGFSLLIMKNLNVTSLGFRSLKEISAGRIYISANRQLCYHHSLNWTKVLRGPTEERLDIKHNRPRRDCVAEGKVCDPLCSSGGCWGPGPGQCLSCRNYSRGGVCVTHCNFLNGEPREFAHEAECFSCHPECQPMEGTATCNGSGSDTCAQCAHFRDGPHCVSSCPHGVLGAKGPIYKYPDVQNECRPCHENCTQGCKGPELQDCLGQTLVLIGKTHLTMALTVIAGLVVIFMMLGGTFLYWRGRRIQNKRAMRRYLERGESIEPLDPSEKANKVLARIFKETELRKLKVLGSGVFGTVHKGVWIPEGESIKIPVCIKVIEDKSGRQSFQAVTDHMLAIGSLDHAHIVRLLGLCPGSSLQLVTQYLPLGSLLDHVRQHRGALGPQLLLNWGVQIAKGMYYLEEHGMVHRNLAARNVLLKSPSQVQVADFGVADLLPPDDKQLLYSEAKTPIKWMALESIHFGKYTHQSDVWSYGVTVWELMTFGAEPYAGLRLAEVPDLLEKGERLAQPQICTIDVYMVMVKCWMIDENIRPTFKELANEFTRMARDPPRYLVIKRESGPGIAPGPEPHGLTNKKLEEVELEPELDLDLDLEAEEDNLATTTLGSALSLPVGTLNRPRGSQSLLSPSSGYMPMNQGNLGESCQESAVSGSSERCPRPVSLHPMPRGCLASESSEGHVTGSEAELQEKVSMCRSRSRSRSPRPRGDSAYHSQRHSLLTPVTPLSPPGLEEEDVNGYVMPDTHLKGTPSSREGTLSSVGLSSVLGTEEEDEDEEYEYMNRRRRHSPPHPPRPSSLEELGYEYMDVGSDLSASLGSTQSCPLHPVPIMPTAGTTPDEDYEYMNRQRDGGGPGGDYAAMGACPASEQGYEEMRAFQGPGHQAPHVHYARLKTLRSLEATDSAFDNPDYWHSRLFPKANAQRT
Chain of Serine/threonine-protein kinase ICK (Homo sapiens) (Q9UPZ9 whole entry, the tested form may be a part): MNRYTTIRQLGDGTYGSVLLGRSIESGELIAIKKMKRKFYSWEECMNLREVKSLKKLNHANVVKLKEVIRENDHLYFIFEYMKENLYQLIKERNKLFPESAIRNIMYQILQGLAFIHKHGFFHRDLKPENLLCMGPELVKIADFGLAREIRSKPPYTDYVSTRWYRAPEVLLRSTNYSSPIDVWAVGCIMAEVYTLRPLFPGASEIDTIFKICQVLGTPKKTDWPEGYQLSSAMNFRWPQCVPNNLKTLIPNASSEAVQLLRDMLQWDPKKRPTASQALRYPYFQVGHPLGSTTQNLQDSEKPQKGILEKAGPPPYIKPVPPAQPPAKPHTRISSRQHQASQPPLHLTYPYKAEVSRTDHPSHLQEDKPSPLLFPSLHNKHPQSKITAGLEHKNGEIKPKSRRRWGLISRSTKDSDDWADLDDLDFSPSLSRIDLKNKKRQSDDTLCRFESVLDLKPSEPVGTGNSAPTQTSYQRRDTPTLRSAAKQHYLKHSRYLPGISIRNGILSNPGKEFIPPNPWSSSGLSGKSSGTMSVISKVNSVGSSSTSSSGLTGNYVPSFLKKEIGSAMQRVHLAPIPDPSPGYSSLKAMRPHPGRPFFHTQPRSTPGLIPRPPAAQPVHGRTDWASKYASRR
Chain of Aurora kinase B (Q96GD4 whole entry): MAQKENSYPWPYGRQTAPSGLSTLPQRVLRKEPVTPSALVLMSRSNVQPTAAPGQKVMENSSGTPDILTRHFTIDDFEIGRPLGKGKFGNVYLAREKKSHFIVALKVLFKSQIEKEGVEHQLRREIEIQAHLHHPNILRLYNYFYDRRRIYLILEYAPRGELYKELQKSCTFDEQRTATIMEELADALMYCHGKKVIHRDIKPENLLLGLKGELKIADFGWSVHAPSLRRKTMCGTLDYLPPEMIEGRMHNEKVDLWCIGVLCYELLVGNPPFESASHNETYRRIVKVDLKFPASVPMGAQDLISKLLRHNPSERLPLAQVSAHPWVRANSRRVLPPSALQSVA

| Structure (SMILES) | Activity [1] [%] | Activity [2] [%] | Activity [3] [%] | Activity [4] [%] | IC50 [5] [µM] | Activity [6] [%] | Activity [7] [%] | Activity [8] [%] | Activity [9] [%] | Activity [10] [%] | Activity [11] [%] | Activity [12] [%] | Activity [13] [%] | Activity [14] [%] | IC50 (Aurora kinase B) [µM] | Activity [15] [%] | Activity [16] [%] | Activity [17] [%] | Activity [18] [%] | Activity [19] [%] | further results |
| --- | --- | --- | --- | --- | --- | --- | --- | --- | --- | --- | --- | --- | --- | --- | --- | --- | --- | --- | --- | --- | --- |
| CCC(=O)Nc1ccc(C(=O)Nc2ccc(Nc3ncc4c(n3)N(C)c3ccc(C)cc3C(=O)N4C)cc2)cc1 | 95 | 81 | 95 | 85 | 34 | 84 | 93 | 100 | 87 | 100 | 8.2 | 79 | 100 | 93 | 0.041 | 91 | 85 | 100 | 20 | 85 | Activity [20]: 77%; Activity [21]: 86%; Activity [22]: 63%; Activity [23]: 97%; Activity [24]: 100%; Activity [25]: 96% |
| C=CC(=O)Nc1ccc(C(=O)Nc2ccc(Nc3ncc4c(n3)N(C)c3ccc(C)cc3C(=O)N4C)cc2)cc1 | 80 | 97 | 85 | 82 | 37 | 98 | 84 | 100 | 86 | 94 | 71 | 97 | 56 | 100 | 0.029 | 88 | 85 | 100 | 24 | 81 | Activity [20]: 96%; Activity [21]: 89%; Activity [22]: 86%; Activity [23]: 86%; Activity [24]: 87%; Activity [25]: 93% |
